Laboratory results published in ChEMBL document CHEMBL2086252, “Syntheses and evaluation of anticonvulsant activity of novel branched alkyl carbamates” (J Med Chem, 2012).
Active and inactive are the calls of the source.

Experiments:
Mus musculus [1] = assay: Anticonvulsant activity in albino CF1 mouse assessed as protection against subcutaneous metrazol-induced seizures at 30 mg/kg, ip after 4 hrs; format: functional, organism-based; parameters: dose 30 mg/kg
Procedure, shortened: (§1)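 Mice dosed ip at 30, 100 or 300 mg/kg, then tested 0.5 h and 4 h after administration in the MES or scMet test. Protection was recorded as animals protected over animals tested. Neurotoxicity was recorded as motor impairment or sedation, as animals affected over animals tested.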

Mus musculus [2] = assay: Anticonvulsant activity in albino CF1 mouse assessed as protection against subcutaneous metrazol-induced seizures at 100 mg/kg, ip after 0.5 hrs; format: functional, organism-based; parameters: dose 100 mg/kg; procedure, shortened: as §1
Mus musculus [3] = assay: Anticonvulsant activity in albino CF1 mouse assessed as protection against maximal electroshock-induced seizures at 100 mg/kg, ip after 4 hrs; format: functional, organism-based; parameters: dose 100 mg/kg; procedure, shortened: as §1
Rattus norvegicus [4] = assay: Neurotoxicity in pilocarpine-induced status epilepticus Sprague-Dawley albino rat model assessed as minimal motor impairment at 300 mg/kg, ip after 4 hrs by rotarod test; format: toxicity, organism-based; parameters: dose 300 mg/kg, route intraperitoneal; conditions: in vivo
Procedure, shortened: (§2)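 Rat pilocarpine status epilepticus model: test carbamate given at 0 or 30 min after the first observed Racine stage 3 motor seizure, which marks SE onset. Neurotoxicity was scored within the same model.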

Mus musculus [5] = assay: Neurotoxicity in albino CF1 mouse assessed as minimal motor impairment at 300 mg/kg, ip after 4 hrs by rotarod test; format: toxicity, organism-based; parameters: dose 300 mg/kg, route intraperitoneal; conditions: in vivo; procedure, shortened: as §1
Rattus norvegicus [6] = assay: Neurotoxicity in pilocarpine-induced status epilepticus Sprague-Dawley albino rat model assessed as minimal motor impairment at 30 mg/kg, ip after 2 hrs by rotarod test; format: toxicity, organism-based; parameters: dose 30 mg/kg, route intraperitoneal; conditions: in vivo; procedure, shortened: as §2
Mus musculus [7] = assay: Anticonvulsant activity in albino CF1 mouse assessed as protection against maximal electroshock-induced seizures at 30 mg/kg, ip after 4 hrs; format: functional, organism-based; parameters: dose 30 mg/kg; procedure, shortened: as §1
Mus musculus [8] = assay: Anticonvulsant activity in albino CF1 mouse assessed as protection against maximal electroshock-induced seizures at 300 mg/kg, ip after 4 hrs; format: functional, organism-based; parameters: dose 300 mg/kg; procedure, shortened: as §1
Mus musculus [9] = assay: Anticonvulsant activity in albino CF1 mouse assessed as protection against maximal electroshock-induced seizures at 300 mg/kg, ip after 0.5 hrs; format: functional, organism-based; parameters: dose 300 mg/kg; procedure, shortened: as §1
Rattus norvegicus [10] = assay: Neurotoxicity in pilocarpine-induced status epilepticus Sprague-Dawley albino rat model assessed as minimal motor impairment at 100 mg/kg, ip after 0.5 hrs by rotarod test; format: toxicity, organism-based; parameters: dose 100 mg/kg, route intraperitoneal; conditions: in vivo
Rattus norvegicus [11] = assay: Neurotoxicity in pilocarpine-induced status epilepticus Sprague-Dawley albino rat model assessed as minimal motor impairment at 100 mg/kg, ip after 0.25 hr by rotarod test; format: toxicity, organism-based; parameters: dose 100 mg/kg, route intraperitoneal; conditions: in vivo
Mus musculus [12] = assay: Anticonvulsant activity in albino CF1 mouse assessed as protection against subcutaneous metrazol-induced seizures at 100 mg/kg, ip after 4 hrs; format: functional, organism-based; parameters: dose 100 mg/kg; procedure, shortened: as §1
Rattus norvegicus [13] = assay: Neurotoxicity in pilocarpine-induced status epilepticus Sprague-Dawley albino rat model assessed as minimal motor impairment at 100 mg/kg, ip after 2 hrs by rotarod test; format: toxicity, organism-based; parameters: dose 100 mg/kg, route intraperitoneal; conditions: in vivo
Mus musculus [14] = assay: Anticonvulsant activity in albino CF1 mouse assessed as protection against maximal electroshock-induced seizures at 30 mg/kg, ip after 0.5 hrs; format: functional, organism-based; parameters: dose 30 mg/kg; procedure, shortened: as §1
Rattus norvegicus [15] = assay: Neurotoxicity in pilocarpine-induced status epilepticus Sprague-Dawley albino rat model assessed as minimal motor impairment at 300 mg/kg, ip after 2 hrs by rotarod test; format: toxicity, organism-based; parameters: dose 300 mg/kg, route intraperitoneal; conditions: in vivo; procedure, shortened: as §2
Rattus norvegicus [16] = assay: Neurotoxicity in pilocarpine-induced status epilepticus Sprague-Dawley albino rat model assessed as minimal motor impairment at 300 mg/kg, ip after 0.25 hr by rotarod test; format: toxicity, organism-based; parameters: dose 300 mg/kg, route intraperitoneal; conditions: in vivo; procedure, shortened: as §2
Mus musculus [17] = assay: Neurotoxicity in albino CF1 mouse assessed as minimal motor impairment at 30 mg/kg, ip after 0.5 hrs by rotarod test; format: toxicity, organism-based; parameters: dose 30 mg/kg, route intraperitoneal; conditions: in vivo; procedure, shortened: as §1
Rattus norvegicus [18] = assay: Anticonvulsant activity in Sprague-Dawley albino rat assessed as protection against maximal electroshock-induced seizures at 30 mg/kg, po after 1 hr; format: functional, organism-based; parameters: dose 30 mg/kg
Procedure, shortened: (§3)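 Rats dosed orally. Anti-MES protection was scored as animals protected over animals tested at each time after dosing. Neurotoxicity was scored as motor impairment or sedation, as animals affected over animals tested.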

Mus musculus [19] = assay: Anticonvulsant activity in albino CF1 mouse assessed as protection against subcutaneous metrazol-induced seizures at 30 mg/kg, ip after 0.5 hrs; format: functional, organism-based; parameters: dose 30 mg/kg; procedure, shortened: as §1
Rattus norvegicus [20] = assay: Neurotoxicity in pilocarpine-induced status epilepticus Sprague-Dawley albino rat model assessed as minimal motor impairment at 30 mg/kg, ip after 0.5 hrs by rotarod test; format: toxicity, organism-based; parameters: dose 30 mg/kg, route intraperitoneal; conditions: in vivo; procedure, shortened: as §2
Rattus norvegicus [21] = assay: Neurotoxicity in pilocarpine-induced status epilepticus Sprague-Dawley albino rat model assessed as minimal motor impairment at 30 mg/kg, ip after 4 hrs by rotarod test; format: toxicity, organism-based; parameters: dose 30 mg/kg, route intraperitoneal; conditions: in vivo; procedure, shortened: as §2
Rattus norvegicus [22] = assay: Neurotoxicity in Sprague-Dawley albino rat assessed as minimal motor impairment at 30 mg/kg, po by rotarod test; format: toxicity, organism-based; parameters: dose 30 mg/kg, route oral; conditions: in vivo; procedure, shortened: as §3
Mus musculus [23] = assay: Anticonvulsant activity in albino CF1 mouse assessed as protection against subcutaneous metrazol-induced seizures at 300 mg/kg, ip after 0.5 hrs; format: functional, organism-based; parameters: dose 300 mg/kg; procedure, shortened: as §1
Rattus norvegicus [24] = assay: Neurotoxicity in pilocarpine-induced status epilepticus Sprague-Dawley albino rat model assessed as minimal motor impairment at 100 mg/kg, ip after 1 hr by rotarod test; format: toxicity, organism-based; parameters: dose 100 mg/kg, route intraperitoneal; conditions: in vivo
Rattus norvegicus [25] = assay: Neurotoxicity in pilocarpine-induced status epilepticus Sprague-Dawley albino rat model assessed as minimal motor impairment at 100 mg/kg, ip after 4 hrs by rotarod test; format: toxicity, organism-based; parameters: dose 100 mg/kg, route intraperitoneal; conditions: in vivo
Rattus norvegicus [26] = assay: Neurotoxicity in pilocarpine-induced status epilepticus Sprague-Dawley albino rat model assessed as minimal motor impairment at 30 mg/kg, ip after 1 hr by rotarod test; format: toxicity, organism-based; parameters: dose 30 mg/kg, route intraperitoneal; conditions: in vivo; procedure, shortened: as §2
Rattus norvegicus [27] = assay: Anticonvulsant activity in Sprague-Dawley albino rat assessed as protection against maximal electroshock-induced seizures at 30 mg/kg, po after 15 mins; format: functional, organism-based; parameters: dose 30 mg/kg; procedure, shortened: as §3
Rattus norvegicus [28] = assay: Neurotoxicity in pilocarpine-induced status epilepticus Sprague-Dawley albino rat model assessed as minimal motor impairment at 300 mg/kg, ip after 1 hr by rotarod test; format: toxicity, organism-based; parameters: dose 300 mg/kg, route intraperitoneal; conditions: in vivo; procedure, shortened: as §2
Mus musculus [29] = assay: Anticonvulsant activity in albino CF1 mouse assessed as protection against subcutaneous metrazol-induced seizures at 300 mg/kg, ip after 4 hrs; format: functional, organism-based; parameters: dose 300 mg/kg; procedure, shortened: as §1
Rattus norvegicus [30] = assay: Neurotoxicity in pilocarpine-induced status epilepticus Sprague-Dawley albino rat model assessed as minimal motor impairment at 30 mg/kg, ip after 0.25 hr by rotarod test; format: toxicity, organism-based; parameters: dose 30 mg/kg, route intraperitoneal; conditions: in vivo; procedure, shortened: as §2
Rattus norvegicus [31] = assay: Anticonvulsant activity in Sprague-Dawley albino rat assessed as protection against maximal electroshock-induced seizures at 30 mg/kg, po after 30 mins; format: functional, organism-based; parameters: dose 30 mg/kg; procedure, shortened: as §3
Rattus norvegicus [32] = assay: Neurotoxicity in pilocarpine-induced status epilepticus Sprague-Dawley albino rat model assessed as minimal motor impairment at 300 mg/kg, ip after 0.5 hrs by rotarod test; format: toxicity, organism-based; parameters: dose 300 mg/kg, route intraperitoneal; conditions: in vivo; procedure, shortened: as §2
Rattus norvegicus [33] = assay: Anticonvulsant activity in Sprague-Dawley albino rat assessed as protection against maximal electroshock-induced seizures at 30 mg/kg, po after 4 hrs; format: functional, organism-based; parameters: dose 30 mg/kg; procedure, shortened: as §3
Rattus norvegicus [34] = assay: Anticonvulsant activity in Sprague-Dawley albino rat assessed as protection against maximal electroshock-induced seizures at 30 mg/kg, po after 2 hrs; format: functional, organism-based; parameters: dose 30 mg/kg; procedure, shortened: as §3
Rattus norvegicus [35] = assay: Protective index, ratio of TD50 for po dosed Sprague-Dawley albino rat by rotarod test to ED50 for po dosed Sprague-Dawley albino rat by maximal electroshock seizures test; format: functional
Procedure, shortened: (§4)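 Protective index calculated as TD50/ED50, with TD50 and ED50 taken from the same species and dosing route.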

Rattus norvegicus [36] = assay: Anticonvulsant activity in po dosed Sprague-Dawley albino rat assessed as protection against maximal electroshock-induced seizures; format: functional
Procedure, shortened: (§5)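 Quantitative testing: rats dosed orally or ip in MES and scMet tests, and mice dosed ip, including the 6 Hz (32 mA) psychomotor seizure test. ED50 and TD50 were reported in mg/kg with ranges in parentheses. Protective index was calculated as TD50/ED50.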

Rattus norvegicus [37] = assay: Anticonvulsant activity in po dosed Sprague-Dawley albino rat assessed as protection against subcutaneous metrazol-induced seizures; format: functional; procedure, shortened: as §5
[38] = Neurotoxicity in po dosed Sprague-Dawley albino rat assessed as minimal motor impairment by rotarod test; format: toxicity, organism-based; conditions: in vivo
Procedure, shortened: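 Rats dosed orally; 4 rats per time point after dosing. Neurotoxicity was scored as motor impairment or sedation and reported as number of animals affected over number tested.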

Rattus norvegicus [39] = assay: Protective index, ratio of TD50 for po dosed Sprague-Dawley albino rat by rotarod test to ED50 for po dosed Sprague-Dawley albino rat by subcutaneous metrazol seizures test; format: functional; procedure, shortened: as §4

CCCC(CCC)COC(=O)NC
Non-toxic: Activity (Mus musculus [5]) | Activity (Rattus norvegicus [6]) | Activity (Rattus norvegicus [13]) | Activity (Mus musculus [17]) | Activity (Rattus norvegicus [20]) | Activity (Rattus norvegicus [21]) | Activity (Rattus norvegicus [22]) | Activity (Rattus norvegicus [25]) | Activity (Rattus norvegicus [26]) | Activity (Rattus norvegicus [30])
Toxic: Activity (Rattus norvegicus [4]) | Activity (Rattus norvegicus [10]) | Activity (Rattus norvegicus [11]) | Activity (Rattus norvegicus [15]) | Activity (Rattus norvegicus [16]) | Activity (Rattus norvegicus [24]) | Activity (Rattus norvegicus [28]) | Activity (Rattus norvegicus [32])
inactive: Activity (Mus musculus [1]) | Activity (Mus musculus [2]) | Activity (Mus musculus [3]) | Activity (Mus musculus [7]) | Activity (Mus musculus [12]) | Activity (Mus musculus [14]) | Activity (Rattus norvegicus [18]) | Activity (Mus musculus [19]) | Activity (Rattus norvegicus [27]) | Activity (Mus musculus [29]) | Activity (Rattus norvegicus [31]) | Activity (Rattus norvegicus [33]) | Activity (Rattus norvegicus [34])
active: Activity (Mus musculus [8]) | Activity (Mus musculus [9]) | Activity (Mus musculus [23])

NC(=O)OCC(COC(N)=O)c1ccccc1 [FELBAMATE]
25 mg/kg: ED50 (Rattus norvegicus [36])
>2: Ratio TD50/ED50 (Rattus norvegicus [39])
20: Ratio TD50/ED50 (Rattus norvegicus [35])
> 250 mg/kg: ED50 (Rattus norvegicus [37])
> 500 mg/kg: TD50 [38]
